For test [1], the target named is Tyrosyl-DNA phosphodiesterase 1 (Homo sapiens, UniProt Q9NUW8). Description: Inhibition of recombinant TDP1 (unknown origin) using 5'-(5,6 FAM-aac gtc agg gtc ttc c-BHQ1)-3' as substrate measured every 55 secs for 8 mins by fluorescence based assay. In outline:
(§1)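 Purified TDP1, either wild-type or the H493R mutant, tested against the fluorogenic substrate. The IC50 is the compound concentration that cuts enzyme activity by 50%.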

The subject of test [2] is SNB-19. Kind of test: Potentiation of TMZ-induced cytotoxicity against human SNB19 cells assessed as combination index at 100 uM incubated for 72 hrs in presence of 1250 uM TMZ by MTT assay. In kind it is functional. In general terms: Tetrazolium dyes change colour on reduction, which living cells bring about.
The test system of test [3] is U-87 MG. Description: Cytotoxicity activity against human U87MG cells assessed as reduction in cell viability incubated for 72 hrs by MTT assay. The format is cell-based, U-87MG ATCC.
For test [4], the system named is SNB-19. Kind of test: Cytotoxicity activity against human SNB19 cells assessed as reduction in cell viability incubated for 72 hrs by MTT assay. In kind it is cell-based. Particulars: SNB-19, 72 h.
Test [5] has as its system SNB-19. Kind of test: Potentiation of TMZ-induced cytotoxicity against human SNB19 cells assessed as reduction in cell viability at 100 uM incubated for 72 hrs in presence of 1250 uM TMZ by MTT assay relative to TMZ alone. The format is functional.
Test [6] addresses Poly [ADP-ribose] polymerase 1 (Homo sapiens) (UniProt P09874). Kind of test: Inhibition of PARP1 (unknown origin) assessed as residual activity at 100 uM relative to control.
For a further test, the system named is A549. Description: Cytotoxicity activity against human A549 cells assessed as reduction in cell viability incubated for 72 hrs by MTT assay. In kind it is cell-based. Particulars: A549, 72 h.
The test system of test [7] is U-87 MG. Kind of test: Potentiation of TMZ-induced cytotoxicity against human U87MG cells assessed as combination index at 100 uM incubated for 72 hrs in presence of 2500 uM TMZ by MTT assay. The format is functional, U-87MG ATCC.
The subject of test [8] is SNB-19. Kind of test: Potentiation of TMZ-induced cytotoxicity against human SNB19 cells assessed as combination index at 75 uM incubated for 72 hrs in presence of 2000 uM TMZ by MTT assay. In kind it is functional.
Test [9] can be described thus: Cytotoxicity activity against human SK-MEL-8 cells assessed as reduction in cell viability incubated for 72 hrs by MTT assay. The format is cell-based.
Test [10] has as its system SNB-19. Description: Potentiation of TMZ-induced cytotoxicity against human SNB19 cells assessed as reduction in cell viability at 75 uM incubated for 72 hrs in presence of 2000 uM TMZ by MTT assay relative to TMZ alone. In kind it is functional.
Another test has as its system T98G. Kind of test: Cytotoxicity activity against human T98G cells assessed as reduction in cell viability incubated for 72 hrs by MTT assay. In kind it is cell-based.
In test [11] the target is Poly [ADP-ribose] polymerase 2 (Homo sapiens) (UniProt Q9UGN5). Description: Inhibition of PARP2 (unknown origin) assessed as residual activity at 100 uM relative to control.
The test system of test [12] is U-87 MG. Description: Potentiation of TMZ-induced cytotoxicity against human U87MG cells assessed as reduction in cell viability at 100 uM incubated for 72 hrs in presence of 2500 uM TMZ by MTT assay relative to TMZ alone. In kind it is functional, U-87MG ATCC.
In test [13] the target is Tyrosyl-DNA phosphodiesterase 1 (Homo sapiens, UniProt Q9NUW8, H493R). Kind of test: Inhibition of recombinant TDP1 H493R mutant (unknown origin) using 5'-(5,6 FAM-aac gtc agg gtc ttc c-BHQ1)-3' as substrate measured every 55 secs for 8 mins by fluorescence based assay. In outline:
as §1

Test [14] has as its system U-87 MG. Kind of test: Potentiation of TMZ-induced cytotoxicity against human U87MG cells assessed as reduction in cell viability at 100 uM incubated for 72 hrs in presence of 2000 uM TMZ by MTT assay relative to TMZ alone. The format is functional, U-87MG ATCC.
For test [15], the system named is U-87 MG. Kind of test: Potentiation of TMZ-induced cytotoxicity against human U87MG cells assessed as cell viability at 100 uM incubated for 72 hrs in presence of 2000 uM TMZ by MTT assay (reference value: 100%). In kind it is functional, U-87MG ATCC.
In test [16] the test system is SNB-19. Description: Potentiation of TMZ-induced cytotoxicity against human SNB19 cells assessed as cell viability at 100 uM incubated for 72 hrs in presence of 1250 uM TMZ by MTT assay (Rvb =100%). The format is functional.
For test [17], the system named is U-87 MG. Kind of test: Potentiation of TMZ-induced cytotoxicity against human U87MG cells assessed as combination index at 100 uM incubated for 72 hrs in presence of 2000 uM TMZ by MTT assay. In kind it is functional, U-87MG ATCC.
Test [18] in a line: Cytotoxicity activity against human MDA-MB cells assessed as reduction in cell viability incubated for 72 hrs by MTT assay. In kind it is cell-based.
Test [19] deals with SNB-19. Kind of test: Potentiation of TMZ-induced cytotoxicity against human SNB19 cells assessed as cell viability at 75 uM incubated for 72 hrs in presence of 2000 uM TMZ by MTT assay (Rvb =100%). The format is functional.
Test [20] concerns U-87 MG. Description: Potentiation of TMZ-induced cytotoxicity against human U87MG cells assessed as cell viability at 100 uM incubated for 72 hrs in presence of 2500 uM TMZ by MTT assay (reference value: 100%). In kind it is functional, U-87MG ATCC.
For a further test, the system named is WI-38. Description: Cytotoxicity activity against human WI38 cells assessed as reduction in cell viability incubated for 72 hrs by MTT assay. The format is cell-based. Particulars: WI-38, 72 h.
The subject of the next test is MCF7. Kind of test: Cytotoxicity activity against human MCF7 cells assessed as reduction in cell viability incubated for 72 hrs by MTT assay. In kind it is cell-based. Particulars: MCF7, 72 h.
For a further test, the system named is U-937. Kind of test: Cytotoxicity activity against human U937 cells assessed as reduction in cell viability incubated for 72 hrs by MTT assay. The format is cell-based. Particulars: U-937, 72 h.

A value given as a limit tells only on which side of the number the result lay.

Sequence of Tyrosyl-DNA phosphodiesterase 1 (Homo sapiens, UniProt Q9NUW8) (Q9NUW8 whole entry): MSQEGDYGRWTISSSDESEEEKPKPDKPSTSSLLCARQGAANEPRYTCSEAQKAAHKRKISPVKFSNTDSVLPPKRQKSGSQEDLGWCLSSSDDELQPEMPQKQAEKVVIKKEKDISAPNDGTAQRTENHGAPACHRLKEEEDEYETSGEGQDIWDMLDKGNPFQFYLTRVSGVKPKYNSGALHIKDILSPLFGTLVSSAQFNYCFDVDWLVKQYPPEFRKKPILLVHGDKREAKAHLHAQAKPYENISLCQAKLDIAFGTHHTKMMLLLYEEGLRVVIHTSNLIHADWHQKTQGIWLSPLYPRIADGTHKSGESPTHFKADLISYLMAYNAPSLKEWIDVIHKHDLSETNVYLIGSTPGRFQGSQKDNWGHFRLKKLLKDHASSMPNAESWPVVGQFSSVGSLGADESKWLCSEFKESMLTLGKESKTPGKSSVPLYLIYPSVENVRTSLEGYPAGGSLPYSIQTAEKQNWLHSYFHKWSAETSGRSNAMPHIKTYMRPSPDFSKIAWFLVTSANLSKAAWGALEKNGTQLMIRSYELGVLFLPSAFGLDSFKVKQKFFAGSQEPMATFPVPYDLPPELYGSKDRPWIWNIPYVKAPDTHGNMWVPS
Sequence of Poly [ADP-ribose] polymerase 1 (Homo sapiens) (P09874 whole entry): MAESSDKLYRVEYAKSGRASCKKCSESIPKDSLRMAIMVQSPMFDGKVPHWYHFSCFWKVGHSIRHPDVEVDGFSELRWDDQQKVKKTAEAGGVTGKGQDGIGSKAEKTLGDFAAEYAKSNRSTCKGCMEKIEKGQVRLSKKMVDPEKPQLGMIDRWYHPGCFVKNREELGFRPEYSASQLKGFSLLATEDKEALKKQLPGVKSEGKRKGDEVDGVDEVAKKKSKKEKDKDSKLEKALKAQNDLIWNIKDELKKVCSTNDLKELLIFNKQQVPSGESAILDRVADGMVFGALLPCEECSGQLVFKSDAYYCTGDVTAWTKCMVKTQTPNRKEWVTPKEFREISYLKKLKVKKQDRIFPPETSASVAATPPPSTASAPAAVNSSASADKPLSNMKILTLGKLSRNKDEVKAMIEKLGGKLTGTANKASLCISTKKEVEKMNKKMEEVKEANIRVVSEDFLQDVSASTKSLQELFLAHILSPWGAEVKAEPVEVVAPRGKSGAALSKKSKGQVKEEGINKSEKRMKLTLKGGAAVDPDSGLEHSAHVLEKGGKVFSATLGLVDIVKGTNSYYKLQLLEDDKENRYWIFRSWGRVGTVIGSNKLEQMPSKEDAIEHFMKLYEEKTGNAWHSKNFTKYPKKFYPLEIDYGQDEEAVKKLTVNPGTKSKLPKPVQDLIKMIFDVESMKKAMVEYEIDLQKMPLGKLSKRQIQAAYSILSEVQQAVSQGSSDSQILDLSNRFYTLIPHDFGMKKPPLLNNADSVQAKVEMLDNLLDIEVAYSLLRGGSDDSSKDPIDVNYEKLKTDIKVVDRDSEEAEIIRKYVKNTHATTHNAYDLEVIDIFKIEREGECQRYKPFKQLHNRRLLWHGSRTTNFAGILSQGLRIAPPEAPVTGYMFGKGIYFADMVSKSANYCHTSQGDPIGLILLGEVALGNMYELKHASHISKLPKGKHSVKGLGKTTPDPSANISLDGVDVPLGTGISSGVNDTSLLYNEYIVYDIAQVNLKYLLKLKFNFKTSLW
Sequence of Tyrosyl-DNA phosphodiesterase 1 (Homo sapiens, UniProt Q9NUW8, H493R) (Q9NUW8 whole entry H493R): as the sequence (Q9NUW8 whole entry) above, with H493R counted along it
Sequence of Poly [ADP-ribose] polymerase 2 (Homo sapiens) (Q9UGN5 whole entry): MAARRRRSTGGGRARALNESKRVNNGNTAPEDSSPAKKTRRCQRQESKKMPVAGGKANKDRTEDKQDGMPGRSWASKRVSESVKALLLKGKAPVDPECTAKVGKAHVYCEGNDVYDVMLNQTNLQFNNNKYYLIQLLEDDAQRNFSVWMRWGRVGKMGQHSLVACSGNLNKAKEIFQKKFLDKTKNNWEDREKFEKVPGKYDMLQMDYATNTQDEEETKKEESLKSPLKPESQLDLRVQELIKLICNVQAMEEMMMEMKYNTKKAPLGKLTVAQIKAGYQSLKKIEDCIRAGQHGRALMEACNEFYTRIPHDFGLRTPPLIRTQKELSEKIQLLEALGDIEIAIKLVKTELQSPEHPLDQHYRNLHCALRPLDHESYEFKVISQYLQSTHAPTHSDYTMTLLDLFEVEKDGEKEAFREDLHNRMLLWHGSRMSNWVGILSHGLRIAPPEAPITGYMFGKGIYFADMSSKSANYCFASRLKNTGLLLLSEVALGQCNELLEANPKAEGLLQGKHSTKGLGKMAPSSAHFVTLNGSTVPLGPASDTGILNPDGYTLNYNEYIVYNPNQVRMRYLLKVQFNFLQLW

In general, IC50 refers to the concentration that gives 50% inhibition. As to `CC(C)c1ccc2c(c1)CC[C@H]1[C@](C)(CNC(=O)NC34CC5CC(CC(C5)C3)C4)CCC[C@]21C`, the IC50 in [1] was 0.1 µM; in the test with U-87 MG [3], greater than 100 µM; in the test on SNB-19 [4] it was greater than 100 µM; in the test with A549, greater than 100 µM; in [9], greater than 100 µM; in the test with T98G, greater than 100 µM. For the same compound, the figures for the IC50 in test [13] and in test [18] were 19.3 µM and greater than 100 µM, respectively. The CI in the test with SNB-19 [2] was 0.25; in the test on U-87 MG [7], 0.43; in the test with SNB-19 [8], 0.13; in the test on U-87 MG [17] it was 0.44. In addition, the “fold change (FC)” value in the test on SNB-19 [5] was 1.6; with SNB-19 [10], 1.6; in the test with U-87 MG [12], 1.7; in the test on U-87 MG [14], 1.4. The Activity came out at 79% in test [6]; 107% in test [11]; 72% in the test on U-87 MG [15]; 61.3% in the test with SNB-19 [16]; 63.7% in the test on SNB-19 [19]; 58.2% in the test on U-87 MG [20].

Take `CC(C)c1ccc2c(c1)CC[C@H]1[C@](C)(CNC(=O)NCCCCCCNC(=O)NC[C@]3(C)CCC[C@]4(C)c5ccc(C(C)C)cc5CC[C@@H]34)CCC[C@]21C`: the concentration for half-maximal inhibition (IC50) in [1] is 0.19 µM; in the test with U-87 MG [3] it was greater than 100 µM; in the test on SNB-19 [4] it was greater than 100 µM; with A549, greater than 100 µM; with WI-38, greater than 100 µM; in [9] it was greater than 100 µM. The IC50 in the test with T98G was greater than 100 µM; in [13] it was 9.3 µM; in [18] it was greater than 100 µM; in the test with MCF7, greater than 100 µM; in the test with U-937, greater than 100 µM. Besides, the CI in the test on SNB-19 [2] turned out to be 0.92; with U-87 MG [7], 0.43; in the test on SNB-19 [8], 0.15; in the test on U-87 MG [17], 1.79. The Activity in test [6] amounted to 99%; in [11], 142%; in the test with U-87 MG [15], 109.8%; in the test on SNB-19 [16], 88.9%; in the test on SNB-19 [19], 70.3%; in the test with U-87 MG [20], 59.3%. Further, the “fold change (FC)” value in the test on SNB-19 [10] was 1.4; with U-87 MG [12], 1.7.

Values taken from ChEMBL document CHEMBL4414558, “Dehydroabietylamine Ureas and Thioureas as Tyrosyl-DNA Phosphodiesterase 1 Inhibitors That Enhance the Antitumor Effect of Temozolomide on Glioblastoma Cells” (J Nat Prod, 2019).
